Results from ChEMBL document CHEMBL1146365, “Synthesis and biological evaluation of new N-(2-hydroxy-4(or 5)-nitro/aminophenyl)benzamides and phenylacetamides as antimicrobial agents” (2007).
≈ marks a conversion by molar mass, not a printed value.

Legend:
Klebsiella pneumoniae [1] = test: Antibacterial activity against Klebsiella pneumoniae isolate assessed after 24 hrs by serial dilution method; type: functional
How it was run: (§1)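 Strains were subcultured twice on MHA at 37 °C overnight. Inoculum was diluted from McFarland 0.5 to 10^5 cfu/ml, giving 10^4 cfu/ml in wells. Solvent, medium and organism-only controls were included. Incubated 37 °C, humid chamber, 24 h, in triplicate. MIC = lowest concentration with no macroscopic growth.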

Pseudomonas aeruginosa [2] = test: Antibacterial activity against Pseudomonas aeruginosa isolate assessed after 24 hrs by serial dilution method; type: functional; how it was run: as §1
Escherichia coli [3] = test: Antibacterial activity against Escherichia coli isolate assessed after 24 hrs by serial dilution method; type: functional; how it was run: as §1
Bacillus subtilis [4] = test: Antibacterial activity against Bacillus subtilis ATCC 6633 assessed after 24 hrs by serial dilution method; type: functional; conditions: ATCC 6633, 24 h; how it was run: as §1
Staphylococcus aureus [5] = test: Antibacterial activity against Staphylococcus aureus ATCC 25923 assessed after 24 hrs by serial dilution method; type: functional; conditions: ATCC 25923, 24 h; how it was run: as §1
Candida albicans [6] = test: Antifungal activity against Candida albicans ATCC 10231 assessed after 48 hrs by serial dilution method; type: functional; conditions: ATCC 10231, 48 h
How it was run: (§2)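 Broth microdilution per CLSI M27-A in RPMI-1640 with L-glutamine, MOPS-buffered pH 7, with 2-fold compound dilutions. Yeasts were subcultured twice on SDA at 35 °C for 24–48 h. Inoculum was diluted from McFarland 0.5 to 10^4 cfu/ml, giving 10^3 cfu/ml in wells. Incubated 35 °C, humid chamber, 48 h, in triplicate. MIC = lowest concentration with no macroscopic growth.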

Candida albicans [7] = test: Antifungal activity against Candida albicans isolate assessed after 48 hrs by serial dilution method; type: functional; how it was run: as §2
Escherichia coli [8] = test: Antibacterial activity against Escherichia coli ATCC assessed after 24 hrs by serial dilution method
Klebsiella pneumoniae [9] = test: Antibacterial activity against Klebsiella pneumoniae RSHM 574 assessed after 24 hrs by serial dilution method
Bacillus subtilis [10] = test: Antibacterial activity against drug-resistant Bacillus subtilis assessed after 24 hrs by serial dilution method
Pseudomonas aeruginosa [11] = test: Antibacterial activity against Pseudomonas aeruginosa ATCC […] assessed after 24 hrs by serial dilution method
Staphylococcus aureus [12] = test: Antibacterial activity against drug-resistant Staphylococcus aureus assessed after 24 hrs by serial dilution method

| SMILES | MIC (Klebsiella pneumoniae [1]) [µg/mL] | MIC (Pseudomonas aeruginosa [2]) [µg/mL] | MIC (Escherichia coli [3]) [µg/mL] | MIC (Bacillus subtilis [4]) [µg/mL] | MIC (Staphylococcus aureus [5]) [µg/mL] | MIC (Candida albicans [6]) [µg/mL] | MIC (Candida albicans [7]) [µg/mL] | MIC (Escherichia coli [8]) [µg/mL] | MIC (Klebsiella pneumoniae [9]) [µg/mL] | MIC (Bacillus subtilis [10]) [µg/mL] | MIC (Pseudomonas aeruginosa [11]) [µg/mL] | MIC (Staphylococcus aureus [12]) [µg/mL] |
| --- | --- | --- | --- | --- | --- | --- | --- | --- | --- | --- | --- | --- |
| Nc1ccc(NC(=O)c2ccccc2)c(O)c1 | 250 (≈ 1100 µM) | 250 (≈ 1100 µM) | 125 (≈ 548 µM) | 62.5 (≈ 274 µM) | 125 (≈ 548 µM) | 62.5 (≈ 274 µM) | 62.5 (≈ 274 µM) | 125 (≈ 548 µM) | 125 (≈ 548 µM) | 62.5 (≈ 274 µM) | 125 (≈ 548 µM) | 15.6 (≈ 68.3 µM) |
| CCc1ccc(C(=O)Nc2cc([N+](=O)[O-])ccc2O)cc1 | 125 (≈ 437 µM) | 250 (≈ 873 µM) | 250 (≈ 873 µM) | 3.9 (≈ 13.6 µM) | 7.8 (≈ 27.2 µM) | 125 (≈ 437 µM) | 62.5 (≈ 218 µM) | 125 (≈ 437 µM) | 250 (≈ 873 µM) | 31.2 (≈ 109 µM) | 62.5 (≈ 218 µM) | 7.8 (≈ 27.2 µM) |
| Cc1ccc(CC(=O)Nc2cc([N+](=O)[O-])ccc2O)cc1 | 250 (≈ 873 µM) | 250 (≈ 873 µM) | 250 (≈ 873 µM) | 15.6 (≈ 54.5 µM) | 250 (≈ 873 µM) | 250 (≈ 873 µM) | 250 (≈ 873 µM) | 125 (≈ 437 µM) | 125 (≈ 437 µM) | 62.5 (≈ 218 µM) | 125 (≈ 437 µM) | 125 (≈ 437 µM) |
| CO[C@H]1/C=C/O[C@@]2(C)Oc3c(C)c(O)c4c(O)c(c(/C=N/N5CCN(C)CC5)c(O)c4c3C2=O)NC(=O)/C(C)=C\C=C\[C@H](C)[C@H](O)[C@@H](C)[C@@H](O)[C@@H](C)[C@H](OC(C)=O)[C@@H]1C [RIFAMPIN] | 256 (≈ 311 µM) | 32 (≈ 38.9 µM) | 62.5 (≈ 75.9 µM) | – | > 4100 | – | – | > 4100 | 16 (≈ 19.4 µM) | 256 (≈ 311 µM) | 32 (≈ 38.9 µM) | 512 (≈ 622 µM) |
| CC1(C)S[C@@H]2[C@H](NC(=O)[C@H](N)c3ccccc3)C(=O)N2[C@H]1C(=O)O.O.O.O [AMPICILLIN TRIHYDRATE] | 256 | 2 | 500 | 16 | 64 | – | – | > 4100 | 1020 | 8 | 4 | > 4100 |
| O=C(Cc1ccc(F)cc1)Nc1cc([N+](=O)[O-])ccc1O | 125 (≈ 431 µM) | 250 (≈ 861 µM) | 250 (≈ 861 µM) | 15.6 (≈ 53.7 µM) | 31.2 (≈ 108 µM) | 250 (≈ 861 µM) | 125 (≈ 431 µM) | 62.5 (≈ 215 µM) | 125 (≈ 431 µM) | 31.2 (≈ 108 µM) | 250 (≈ 861 µM) | 31.2 (≈ 108 µM) |
| C[C@@H]1[C@H](O)[C@@H](C)/C=C/C=C/C=C/C=C/C=C/C=C/C=C/[C@H](O[C@@H]2O[C@H](C)[C@@H](O)[C@H](N)[C@@H]2O)C[C@@H]2O[C@](O)(C[C@@H](O)C[C@@H](O)[C@H](O)CC[C@@H](O)C[C@@H](O)CC(=O)O[C@H]1C)C[C@H](O)[C@H]2C(=O)O [AMPHOTERICIN B] | – | – | – | – | – | – | 128 (≈ 139 µM) | – | – | – | – | – |
| O=C(Cc1ccc(Cl)cc1)Nc1ccc([N+](=O)[O-])cc1O | 125 (≈ 408 µM) | 250 (≈ 815 µM) | 125 (≈ 408 µM) | 250 (≈ 815 µM) | 125 (≈ 408 µM) | 125 (≈ 408 µM) | 125 (≈ 408 µM) | 125 (≈ 408 µM) | 125 (≈ 408 µM) | 31.2 (≈ 102 µM) | 125 (≈ 408 µM) | 125 (≈ 408 µM) |
| O=C(Nc1ccc([N+](=O)[O-])cc1O)c1ccc(F)cc1 | 250 (≈ 905 µM) | 250 (≈ 905 µM) | 250 (≈ 905 µM) | 3.9 (≈ 14.1 µM) | 7.8 (≈ 28.2 µM) | 250 (≈ 905 µM) | 250 (≈ 905 µM) | 125 (≈ 453 µM) | 125 (≈ 453 µM) | 15.6 (≈ 56.5 µM) | 125 (≈ 453 µM) | 15.6 (≈ 56.5 µM) |
| Nc1ccc(NC(=O)Cc2ccc(F)cc2)c(O)c1 | 125 (≈ 480 µM) | 125 (≈ 480 µM) | 125 (≈ 480 µM) | 250 (≈ 961 µM) | 125 (≈ 480 µM) | 125 (≈ 480 µM) | 125 (≈ 480 µM) | 62.5 (≈ 240 µM) | 125 (≈ 480 µM) | 62.5 (≈ 240 µM) | 125 (≈ 480 µM) | 62.5 (≈ 240 µM) |
| O=C(Cc1ccc(Br)cc1)Nc1ccc([N+](=O)[O-])cc1O | 125 (≈ 356 µM) | 250 (≈ 712 µM) | 250 (≈ 712 µM) | 31.2 (≈ 89 µM) | 250 (≈ 712 µM) | 250 (≈ 712 µM) | 250 (≈ 712 µM) | 125 (≈ 356 µM) | 250 (≈ 712 µM) | 125 (≈ 356 µM) | 250 (≈ 712 µM) | 125 (≈ 356 µM) |
